Test results: PubChem BioAssay AID1424 (The Scripps Research Institute Molecular Screening Center, 2008)
The campaign covered roughly 220,000 compounds. About 390 (0.18%) were called active. For the sample, actives were picked, then their nearest neighbours and some compounds at random. A number with no mark means an inactive call.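 How the source made its calls: active means activation above its plate's cutoff, the mean activation of test wells on that plate plus 3 SD (cut at about 19% in these data); inactive means the rest.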 Residues, ends and D or L forms follow the SMILES beside them. *: point of attachment. OPac = O=C(CO*)c1ccccc1; Bz = O=C(c1ccccc1)*

Tested on: transient receptor potential cation channel N1 (TRPN1/NompC), Danio rerio
Test: zebrafish TRPN1 channel agonists, primary screen, cell-based, HEK293, calcium fluorescence (AID 1424);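 further: 0% = DMSO alone and 100% = 87 µM carbachol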
Settings: HEK293 zebrafish TRPN1-YFP, Fluo-8 calcium fluorescence; at 3 µM; stronger effect = higher value; 100% = response to 87 µM carbachol
Outline: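 Material: zebrafish TRPN1-YFP in HEK293 cells; Doses: single test compound dose, 3 µM nominal, 0.3% DMSO; Timing: dye loading 1 h at 37 °C, then 30 min room temperature; Technique: intracellular calcium fluorescence with Fluo-8; Benchmarks: high carbachol 87 µM, low DMSO alone.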

SMILES	activation
COCCN(Cc1nc(-c2ccc(C(F)(F)F)cc2)no1)C(C)C	0.76%
COc1cc(NC(=O)c2cccnc2SC)cc(OC)c1	-0.29%
CC1Cc2ccccc2N1CC(=O)Nc1ccc(S(N)(=O)=O)cc1 (configuration not stated)	1.19%
CC(C)(c1ccccc1)c1ccc(OCCN)cc1	2.87%
CCc1cccc(C)c1NC(=O)COC(=O)Cc1ccsc1	-0.93%
O=C(NCCCN1CCN(c2ccc(F)cc2)CC1)Nc1ccc([N+](=O)[O-])cc1	10.4%
Cc1cc(C)cc(OCC(=O)O/N=C(\N)Cc2ccc([N+](=O)[O-])cc2)c1	-1.73%
Cc1ccc(S(=O)(=O)N2CCOCC2)cc1NC(=O)CSc1nnc(N)s1	0.64%
COc1ccc(/C=N/NC(=O)C(C)N(c2ccc(OC)cc2)S(C)(=O)=O)cc1 (configuration not stated)	0.5%
Cc1cccc(OCC(=O)NC(=S)Nc2ccccc2N2CCOCC2)c1	-0.19%
CC(=O)Nc1ccc(S(=O)(=O)NC2(C(F)(F)F)C(=O)Nc3c2c(=O)[nH]c(=O)n3Cc2ccccc2)cc1 (configuration not stated)	2.33%
CC(C)(C)NC(=O)CN1CCC(NC(=O)C23CC4CC(CC(C4)C2)C3)CC1	2.37%
CC(=O)OC(C)C[N+](C)(C)C (configuration not stated)	51% (active)
CC(=O)c1c(C)[nH]c(=S)c(C#N)c1-c1ccc(F)cc1	-0.66%
O=C(O)CCN(Cc1ccccc1)S(=O)(=O)c1c(Cl)cccc1Cl	0.3%
CCn1c(Cc2ccccc2)nnc1SCC(=O)Nc1ccccc1	0.58%
Cn1ccs/c1=N\S(=O)(=O)c1ccc(C(C)(C)C)cc1	1.16%
COc1ccc(C(=O)N/N=c2\oc3ccccc3cc2C(N)=O)cc1	1.99%
Cc1c(Cl)cccc1NC(=O)Nc1ccc(C(=O)N2CCCC2)cc1	-0.96%
Cc1nn(-c2ccccc2)c(NC(=O)c2cccs2)c(-c2ccc(Cl)cc2)c1=O	-0.42%
Cc1ccc2cc(CN(c3ccc(C)c(C)c3)S(C)(=O)=O)c(=O)[nH]c2c1	1.62%

SMILES	activation
CCn1c(=S)[nH]c2sc3c(c2c1=O)CCCCC3	0.92%
Cn1cc(S(=O)(=O)NC(c2ccccc2)c2ccccc2)c(=O)n(C)c1=O	1.45%
N#C/C(=C/c1ccc(-c2ccccc2[N+](=O)[O-])o1)C(=O)NCCN1CCCCC1	-2.16%
Cc1ccc(O)c(NC(=O)COc2cc(C)ccc2C)c1	-0.38%
CCOc1ccc2c(=O)c(-c3ccc4c(c3)OCCCO4)c(C)oc2c1	-1.72%
O=C(O)c1cccc(N2C(=O)Nc3ccccc3N2O)c1	-0.51%
COc1cccc(NC(=O)COC(=O)CCOc2ccccc2OC)c1	-1.34%
CC(=O)c1ccc(N2CCN(S(=O)(=O)c3c(C)[nH]c(=O)[nH]c3=O)CC2)cc1	0.25%
CCOC(=O)COc1nc(C)cc(C(F)(F)F)c1C#N	-0.81%
CC1(C)CC(=O)C(C2c3ccccc3S(=O)(=O)c3ccccc32)C(=O)C1	-1.19%
CC(=O)c1sc(NC(=O)C2=NN(c3ccccc3)C(=O)CC2)nc1C	0.7%
COC(=O)c1cc(NC(=O)Cc2ccccc2[N+](=O)[O-])ccc1Cl	-1.23%
O=C(Cc1c(F)cccc1Cl)Nc1ncc([N+](=O)[O-])s1	18.3%
CC(NC(=O)COC(=O)c1cc(=O)[nH]c2ccccc12)c1ccccc1 (configuration not stated)	2.26%
CCOc1cc(/C=C(\C#N)c2nc(-c3cccs3)c(NC(C)=O)s2)ccc1O	26.9% (active)
COc1cc(OC)c(C(=O)NC2CCCCCC2)cc1OC	32.1% (active)
CC1CN(CCCOc2ccccc2-c2ccccc2)CC(C)O1 (configuration not stated)	-1.64%
CCN1/C(=C/c2ccc3ccc(C)cc3[n+]2CC)Sc2ccccc21	30.7% (active)
O=C(NC(Nc1nc2ccc([N+](=O)[O-])cc2s1)(C(F)(F)F)C(F)(F)F)c1ccccc1	27.4% (active)
CC(C)(C)C(=O)CSc1nc2ccccc2o1	-0.66%
CCOc1cc2[nH]c(=O)n(Cc3ccc(C(=O)NCCCN4CCCC4=O)cc3)c(=O)c2cc1OCC	-0.57%

SMILES	activation
COc1cc(OC)cc(C(=O)N[C@H](C(=O)OCC(=O)NC(C)c2ccccc2)C(C)C)c1 (some centres not stated)	46.5% (active)
CCc1ccc(NC(=O)C(C)OC(=O)/C=C/c2cccc([N+](=O)[O-])c2)cc1 (configuration not stated)	2.04%
Nc1c(C(=O)c2cccs2)sc2nsc(SCCN3CCCCC3)c12	33.7% (active)
CCN1CCN(CCNC(=O)c2ccc(/C=C3/Sc4ccccc4N(Cc4cccc(C)c4)C3=O)cc2)CC1	4.77%
Cc1ccc(NC(=O)Nc2nnc(-c3ccncc3)s2)cc1	20.7% (active)
COc1ccc(OCc2n[nH]c(=S)n2N)cc1	0.96%
COc1ccc(-c2cn(-c3ccc(OC)cc3)c(=S)[nH]2)cc1	-0.09%
Cc1ccccc1NC(=S)NNC(=O)c1cccc(Br)c1	2.03%
Cc1cc2nc3c(=O)n(Cc4ccccc4)c(=O)[nH]c3nc2cc1N	37.4% (active)
C/C(=N\NC(=O)CC(C)C)c1c(C(F)(F)F)[nH]n(-c2nc3ccccc3s2)c1=O	-0.3%
O=c1[nH]c2c(c(=O)n1Cc1ccccc1)CCC2	-0.42%
CC(C)(C)c1cc(NC(=O)NN2CCOCC2)nn1-c1c(Cl)cc(Cl)cc1Cl	0.61%
CC1=NN(c2cccc(Cl)c2)C(=O)C12CC(C)=C(C)CS2 (configuration not stated)	-0.78%
O=c1c(Cl)c(NCc2ccc(F)cc2Cl)cnn1C12CC3CC(CC(C3)C1)C2	0.56%
CCOc1ccccc1N1CN(Cc2ccccc2)CNC1=S	-0.98%
CCN1/C(=C/C(=S)Nc2ccccc2)Sc2ccccc21	-1.89%
O=C(CNC(=O)c1ccccc1)NCC(=O)OCC(=O)c1ccccc1 (Bz-Gly-Gly-OPac)	1.5%
COc1cc(/C=C(\C#N)c2nc3c(s2)CC(C)CC3)ccc1O (configuration not stated)	9.23%
COC(=O)c1ccc(NC(=O)c2ccccc2NS(=O)(=O)c2ccccc2)cc1	19.8% (active)
COc1cc(OC)c(C(=O)NC2CC(C)(C)NC(C)(C)C2)cc1OC	2.05%
